Results published in ChEMBL document CHEMBL1914373, “Synthesis and biological evaluation of novel dimethyl[1,1'-biphenyl]-2,2'-dicarboxylate derivatives containing thiazolidine-2,4-dione for the treatment of concanavalin A-induced acute liver injury of BALB/c mice” (2011).
The source made the active and inactive calls. The rule behind the calls is not given here.

Assays:
[1] = system: RAW264.7; assay: Antiinflammatory activity in LPS-stimulated mouse RAW264.7 cells assessed as inhibition of LPS-induced NO production after 22 hrs by Griess reaction; format: functional, cell-based
How it was run: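 RAW 264.7 macrophages grown in RPMI 1640, 37 °C, 5% CO2; seeded 1 × 10^4/well, cultured 24 h, then exposed to LPS with or without compounds at a range of concentrations for 22 h. Supernatant mixed 1:1 with Griess reagent, 10 min at room temperature, A540 read; nitrite quantified against sodium nitrite standards in RPMI 1640. Three independent experiments.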

[2] = system: Mus musculus; assay: Hepatoprotective activity in BALB/c mouse hepatitis model assessed as reduction in concanavalin A-induced increase in serum AST level at 50 mg/kg, […] relative to control; format: functional; set-up: scale not given: the % may be the effect or the level left; details: route oral
[3] = system: Mus musculus; assay: Antiinflammatory activity in ICR mouse assessed as reduction in carrageenan-induced paw edema at 50 mg/kg, po administered 30 mins before carrageenan challenge measured at 3 hr post challenge; format: functional; set-up: scale not given: the % may be the effect or the level left
[4] = system: Mus musculus; assay: Hepatoprotective activity in BALB/c mouse hepatitis model assessed as reduction in concanavalin A-induced increase in serum ALT level at 50 mg/kg, […] relative to control; format: functional; set-up: scale not given: the % may be the effect or the level left; details: route oral
[5] = system: Mus musculus; assay: Antiinflammatory activity in po dosed ICR mouse assessed as reduction in carrageenan-induced paw edema administered 30 mins before carrageenan challenge measured up to 5 hrs; format: functional, organism-based
[6] = system: Rattus norvegicus; assay: Hepatoprotective activity […] assessed as decrease in liver lesions at 50 mg/kg, po administered before concanavalin A challenge by hematoxylin and eosin staining-based histopathology analysis; format: functional, organism-based; set-up: dose 50 mg/kg
[7] = system: Rattus norvegicus; assay: Hepatoprotective activity […] assessed as reduction in concanavalin A-induced inflammatory cells infiltration at 50 mg/kg, po administered before concanavalin A challenge by hematoxylin and eosin staining-based histopathology analysis; format: functional, organism-based; set-up: dose 50 mg/kg
[8] = system: Rattus norvegicus; assay: Hepatoprotective activity […] assessed as reduction in necrosis in liver lobules at 50 mg/kg, po administered before concanavalin A challenge by hematoxylin and eosin staining-based histopathology analysis; format: functional, organism-based; set-up: dose 50 mg/kg

SMILES | inhibition [1] | other results
COC(=O)c1cc(OC)c2c(c1-c1c(C(=O)Oc3cc(/C=C4/SC(=O)NC4=O)ccc3OC)cc(OC)c3c1OCO3)OCO2 | Active | –
CCOc1cc(/C=C2\SC(=O)NC2=O)ccc1OC(=O)c1cc(OC)c2c(c1-c1c(C(=O)OC)cc(OC)c3c1OCO3)OCO2 | Active | –
COC(=O)c1cc(OC)c2c(c1-c1c(C(=O)Oc3ccc(Cl)cc3/C=C3/SC(=O)NC3=O)cc(OC)c3c1OCO3)OCO2 | Dose-dependent effect | –
COC(=O)c1cc(OC)c2c(c1-c1c(C(=O)Oc3c(OC)cc(/C=C4\SC(=O)NC4=O)cc3OC)cc(OC)c3c1OCO3)OCO2 | Active | –
COC(=O)c1cc(OC)c2c(c1-c1c(C(=O)OC)cc(OC)c3c1OCO3)OCO2 [BIFENDATE] | – | Activity [2]: 50.62%; Activity [3]: 20.98%; Activity [4]: 44.58%
COC(=O)c1cc(OC)c2c(c1-c1c(C(=O)Oc3ccc(/C=C4\SC(=O)NC4=O)cc3F)cc(OC)c3c1OCO3)OCO2 | Active | –
COC(=O)c1cc(OC)c2c(c1-c1c(C(=O)Oc3ccc(/C=C4\SC(=O)NC4=O)cc3OC)cc(OC)c3c1OCO3)OCO2 | Active | –
COC(=O)c1cc(OC)c2c(c1-c1c(C(=O)Oc3ccc(/C=C4\SC(=O)NC4=O)cc3)cc(OC)c3c1OCO3)OCO2 | Active | Activity [2]: 69.12%; Activity [5]: Dose-dependent effect; Activity [3]: 54.88%; Activity [4]: 94.96%; Activity [6]: Active; Activity [7]: Active; Activity [8]: Active
COC(=O)c1cc(OC)c2c(c1-c1c(C(=O)Oc3cccc(/C=C4/SC(=O)NC4=O)c3)cc(OC)c3c1OCO3)OCO2 | Active | –
COC(=O)c1cc(OC)c2c(c1-c1c(C(=O)Oc3c(Cl)cc(Cl)cc3/C=C3/SC(=O)NC3=O)cc(OC)c3c1OCO3)OCO2 | Active | –
COC(=O)c1cc(OC)c2c(c1-c1c(C(=O)Oc3c(Br)cc(Br)cc3/C=C3/SC(=O)NC3=O)cc(OC)c3c1OCO3)OCO2 | Active | –
COC(=O)c1cc(OC)c2c(c1-c1c(C(=O)Oc3ccc(/C=C4\SC(=O)NC4=O)cc3Br)cc(OC)c3c1OCO3)OCO2 | Active | –
COC(=O)c1cc(OC)c2c(c1-c1c(C(=O)Oc3ccccc3/C=C3/SC(=O)NC3=O)cc(OC)c3c1OCO3)OCO2 | Active | –
